Screening data (PubChem)
Compounds with a hit are over-represented: about 3.5% of the library has one in this group of screens.
MrgX1 agonist: agonists of human MrgX1 receptor, primary screen, HEK293 cells, Fluo-4 calcium flux | Mas-related G-protein coupled receptor member X1 (Homo sapiens), Q96LB2 | Fluo-4 calcium fluorescence, agonist mode; active compounds read high | B-score at 10 µM | actives 0.44% (n = 310,000) | AID 588627, 2011;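 active = calcium response B-score plate-corrected fluorescence ratio at least 3 library SD, with starting fluorescence B-score inside 5 SD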
Target sequence (Q96LB2 whole entry, looked up): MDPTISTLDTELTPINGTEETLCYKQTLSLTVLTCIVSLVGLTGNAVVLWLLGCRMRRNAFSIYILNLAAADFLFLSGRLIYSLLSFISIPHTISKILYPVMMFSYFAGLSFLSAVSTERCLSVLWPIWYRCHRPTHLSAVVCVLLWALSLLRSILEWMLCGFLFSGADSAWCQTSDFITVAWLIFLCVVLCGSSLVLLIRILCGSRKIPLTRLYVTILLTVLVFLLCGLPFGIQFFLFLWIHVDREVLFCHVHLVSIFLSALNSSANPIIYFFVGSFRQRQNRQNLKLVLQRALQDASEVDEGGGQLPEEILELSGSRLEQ
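Assay system: MrgX1-expressing HEK293 cells / Amount: fifteen thousand cells per well / Doses: test compound in the initial addition of three / Timing: cells plated overnight, dye loaded 0.5 h 37 °C, 0.5 h room temperature / Technique: kinetic calcium dye fluorescence, Fluo-4 NW / Control set: positive and negative controls per plate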
MrgX1 antagonist: antagonists of human MrgX1 receptor, primary screen, HEK293 cells, Fluo-4 calcium flux; Mas-related G-protein coupled receptor member X1 (Homo sapiens), Q96LB2; BAM8-22 antagonism; active compounds read low; B-score at 10 µM; actives 1.3% (n = 310,000); AID 588676, 2011;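 active = calcium-response B-score plate-corrected more than 3 library SD below zero, starting fluorescence within 5 deviations, no agonist response on first addition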;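 also: peak minus trough fluorescence over baseline after final BAM8-22 challenge near maximal dose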
RGS4 block: RGS4 inhibitors, primary screen, cell-based, HEK293 M3R inducible RGS4, calcium flux. B-score at 10 µM. Regulator of G-protein signaling 4 (Homo sapiens), P49798. actives 0.45% (n = 310,000). Fluo-4 calcium flux; active compounds read high; triggered by carbachol at its EC20;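 active = B-score, a plate-corrected calcium signal, over three deviations above library mean, with baseline fluorescence within five deviations of library mean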;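 also: RGS4 expression induced by doxycycline in cells with stable M3 receptor; B-score is computed from the integrated fluorescence ratio over baseline after carbachol; higher B-score means a larger calcium signal and so more RGS4 inhibition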
Target sequence (P49798 whole entry, looked up): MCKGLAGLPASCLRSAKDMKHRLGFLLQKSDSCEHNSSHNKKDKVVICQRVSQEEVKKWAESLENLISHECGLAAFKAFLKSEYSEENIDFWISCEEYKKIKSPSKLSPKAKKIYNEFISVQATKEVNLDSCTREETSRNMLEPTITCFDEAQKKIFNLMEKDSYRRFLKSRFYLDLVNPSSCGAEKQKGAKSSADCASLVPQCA
RGS4 act: RGS4 potentiators or activators, primary screen, cell-based, HEK293 M3R inducible RGS4, calcium flux | carbachol calcium flux Fluo4; active compounds read low | B-score at 10 µM | actives 0.92% (n = 310,000) | AID 463111, 2010;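 active = B-score of the integrated calcium signal more than 4 SD below the library mean, with starting fluorescence not abnormally high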;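 also: negative B-score means reduced calcium response which marks RGS4 activation or potentiation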
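Detection: kinetic calcium fluorescence imaging with Fluo4-AM dye, 2 µM / Material: HEK293 cells with stable M3R and inducible RGS4 / Schedule: recording 10 s baseline at 1 Hz, 100 s post-agonist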
MrgX1 PAM: positive allosteric modulators of MrgX1, primary screen, HEK293 cells, Fluo-4 calcium flux; actives 0.63% (n = 310,000); FDSS; active compounds read high; AID 588675, 2011; B-score at 10 µM;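 active = plate-corrected calcium response at least 3 library SD above typical, normal starting fluorescence, not activating the receptor alone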;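 also: compound read alongside a low EC10 to EC30 dose of BAM8-22 agonist; peak minus trough fluorescence over baseline measured at the second addition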
Large screens that a line does not name were inactive; ! = not active in a repeat.

O=C1CCc2ccccc2N1	none
CN(C)c1ccc(C2C=C(c3ccc(Cl)cc3OC(F)F)Nc3ncnn32)cc1 (stereo not given)	MrgX1 agonist 39.9
Cc1ccc(C2C3CN(C(C)C)CC=C3C(C#N)=C(N)C2(C#N)C#N)cc1 (stereo not given)	RGS4 act -7.1
COc1ccc(S(=O)(=O)N2CCCCC2)cc1C(=O)N1CCCCCC1	none
Cc1ccc(N2CC(C(=O)N/N=C/c3c(F)cccc3Cl)CC2=O)cc1 (stereo not given)	none
N#C/C(=C\c1cccc(O)c1)C(=O)Nc1ccc2c(c1)OCCO2	MrgX1 PAM 17.1
Cc1ccccc1OCC(=O)Nc1c2c(nn1C(C)(C)C)CS(=O)(=O)C2	none
CCOc1ccc(NC(=O)CN(C)C(=O)c2cc(-c3ccc(OC)cc3)nc3ccccc23)cc1OCC	RGS4 act -8
COc1ccc(-c2nn(-c3ccccc3)cc2C=O)cc1[N+](=O)[O-]	none
COc1ccccc1N1CCN(C(=O)c2oc3c(c2C)C(=O)CC(C)(C)C3)CC1	none
Cn1c(=O)c([N+](=O)[O-])c(-n2cnc3ccccc32)c2ccccc21	MrgX1 agonist 27
Cn1ncc(Br)c1C(=O)NC1CCCCCCC1	none (no result: MrgX1 agonist, MrgX1 antagonist, MrgX1 PAM)
Cc1ccc(OCC(=O)N2CCN(c3nnc(-c4ccc(C)cc4)c4ccccc34)CC2)cc1	none
N#C/C(=N\Nc1cccc(C(F)(F)F)c1)C(=O)c1csc(-c2cccnc2)n1	MrgX1 antagonist -5.7
COc1ccc(-n2c(-c3ccc(Br)cc3)c[n+]3c2CCC3)cc1	RGS4 act -7.2
Cc1cc(Br)ccc1NC(=O)CN(C)C(=O)c1cc([N+](=O)[O-])ccc1N1CCOCC1	none
COc1ccc(S(=O)(=O)N2CCC(C(=O)NCCc3ccccc3)CC2)cc1	none
CC(C)N1CCN(c2ccc(S(=O)(=O)N3CCOCC3)cn2)CC1	none
CNCCCOc1ccc(C(C)(C)c2ccccc2)cc1	none (no result: MrgX1 agonist, MrgX1 antagonist, MrgX1 PAM)
N#Cc1ccc(N=c2ssnc2Cl)cc1	MrgX1 agonist 30.5
CC1=C/C(=C\C=C(C#N)C#N)N(C)c2ccccc21	MrgX1 antagonist -5.7
COCCNc1c(-c2cc3ccc(C)c(C)c3[nH]c2=O)nc2ccccn12	none
O=[N+]([O-])c1ccc(N/N=C/c2cccs2)nc1	none
O=C1C=C(N2CCCCCC2)C(=O)N1c1ccc(Cl)cc1	RGS4 act -7
Cc1ccc(N(C(=O)Cc2cccs2)C(C(=O)NC2CCCCC2)c2ccccn2)cc1C (stereo not given)	MrgX1 PAM 10
CCOc1ccc(OCC(=O)OCC(=O)N(CC(C)C)c2c(N)n(Cc3ccccc3)c(=O)[nH]c2=O)cc1	none
CC(OC(=O)c1ccc(=O)n(Cc2ccccc2)n1)C(=O)Nc1cccc(Cl)c1 (stereo not given)	MrgX1 antagonist -5.3
CC(C)(C)OC(=O)NCCCC[C@@H](C(=O)NCCCCCCCCCCC(=O)N1CCN(C(=O)OC(C)(C)C)CC1)n1cc(CCO)nn1	none (no result: RGS4 block, RGS4 act)
COP(=O)(OC)c1nc(-c2ccc([N+](=O)[O-])cc2)oc1N1CCCCC1	MrgX1 agonist 33
CN(C)S(=O)(=O)c1cccc(NC(=O)c2cc(=O)[nH]c3ccccc23)c1	none
CC(C)OCCCNC(=O)c1cc2c(=O)n(C)c3ccccc3c2n1C	none
C=CCOc1ccc2c(OC)c3ccoc3nc2c1OC	none
CCCC(=O)NCCc1nc2cc([N+](=O)[O-])ccc2n1C	none
Cc1ncc(CO)c(/C=N/NC(=O)c2ccc(Br)cc2)c1O	RGS4 block 8.4
O=C(/C=C/c1cccs1)N1CCC2(CC1)Oc1ccc(F)cc1C(=O)C21CC(c2ccc(Cl)cc2)=NO1 (stereo not given)	MrgX1 antagonist -4.5
COc1ccc(-c2csc(N(Cc3ccco3)C(=O)c3cccs3)n2)cc1	MrgX1 antagonist -4.82
CC(C)c1c(Cl)c(O)c(-c2ccccc2)c(=O)n1-c1ccc(F)cc1	MrgX1 antagonist -5.3
CC(C)c1ccc(C2C3CSCC=C3C(C#N)=C(N)C2(C#N)C#N)cc1 (stereo not given)	RGS4 act -8.73
Nc1c(C(=O)C2CC2)sc2nc(-c3ccccc3)cc(C(F)(F)F)c12	RGS4 act -9.35
O=C1NC(=S)N(C(=O)c2ccc(F)cc2)/C1=C/c1ccccc1	MrgX1 antagonist -5.5
Cc1onc(-c2ccccc2)c1C(=O)OCC(=O)N(C)c1c(N)n(Cc2ccccc2)c(=O)[nH]c1=O	none
O=C(O)CC(CC(=O)O)(C(=O)O)c1ccccc1	none
CCN1C(=S)N[C@@H](c2cccs2)C(C(=O)OC)=C1C	none
O=C(Nc1cccc(Br)c1)c1ccc(CN2CCc3ccccc3C2)cc1	MrgX1 antagonist -6.15, RGS4 act -8.8
Cc1ccc(S(=O)(=O)c2nnn3c2nc(NC2CCN(Cc4ccccc4)CC2)c2ccccc23)cc1C	MrgX1 antagonist -11, MrgX1 PAM 8.27
Cc1ccc(/C=C2\Oc3c(ccc(O)c3CN3CCN(CCO)CC3)C2=O)cc1	RGS4 act -10
Cc1ccc2nc(-c3ccc(N4C(=O)CC(N5CCC(C(N)=O)CC5)C4=O)cc3)sc2c1 (stereo not given)	none
Cc1cc(OCC(=O)OCC(=O)NCc2ccco2)ccc1Cl	none
O=C(CSCCOc1ccccc1)NCc1ccncc1	none
COC(=O)[C@H](Cc1ccccc1)NC(=O)N1CCN(c2ccc(F)cc2)CC1	none
O=C(Nc1ccccc1N1CCCCC1)c1ccc(-c2cccc(Cl)c2)o1	none
COc1ccc(C(=O)/C=C/c2ccc(N3CCCCC3)c([N+](=O)[O-])c2)c(OC)c1	MrgX1 PAM 13.9
COc1ccc(OC)c(CCNC(=O)CN2C(=O)CCSc3ccccc32)c1	none
CCCCN(C)CC(O)Cn1cc(/C=C/C(=O)c2ccc(C)cc2)c2ccccc21 (stereo not given)	MrgX1 antagonist -5.4
O=c1oc(-c2ccc(Br)cc2)nc2ccccc12	none
CC1CCN(CCCCOc2ccc([N+](=O)[O-])cc2)CC1	RGS4 act -7.3
S=C(NCCC(c1ccccc1)c1ccccc1)Nc1cccc(Cl)c1	RGS4 act -7.6
O=C(Nc1cccc(F)c1)Nc1ccnn1C1CCN(C(=O)CCN2CCCO2)CC1	none
COc1ccc(CN2CCN(CC=C(C)C)C(CCO)C2)cc1Cn1cccn1 (stereo not given)	MrgX1 agonist 28.2
O=c1[nH]cnc2c1ncn2[C@@H]1O[C@H](CO)[C@@H](O)[C@H]1O	none
Nc1cc(C(=O)O)c(N)c2c1C(=O)c1ccccc1C2=O	MrgX1 antagonist -5.7
Cc1ccc2c(c1)N(C(=O)CSc1nncn1C)C(C)(C)c1ssc(=S)c1-2	RGS4 act -8.71
